Measurements published in ChEMBL document CHEMBL1150387, “Development and experimental validation of a docking strategy for the generation of kinase-targeted libraries” (J Med Chem, 2008).

Columns and labels:
[1] = biological target: Insulin-like growth factor 1 receptor (Homo sapiens) (UniProt P08069); assay: Inhibition of IGF1R at 10 uM by HTRF assay relative to control
Method in brief: (§1)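 HTRF kinase assay, one panel of kinases. Inhibitor stock 50 µM in 100% DMSO; tested at 10 µM. ATP and substrate at final levels near Km. Final buffer: 50 mM Hepes/NaOH pH 7.4, 40 µM Na3VO4, 0.005% Tween-20, 1 mM DTT, MnCl2 or MgCl2 at kinase-dependent levels. Started by adding ATP/substrate. Reaction run at room temperature, time varied by kinase. Detection mix in 50 mM Hepes pH 7.4, 0.1% BSA, 150 mM KF, incubated ≥1 h at room temperature. Activity expressed as % of uninhibited control; n=2.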

[2] = biological target: Mitogen-activated protein kinase 9 (Homo sapiens) (UniProt P45984); assay: Inhibition of JNK2 at 10 uM by HTRF assay relative to control; method in brief: as §1
[3] = Inhibition of AMPKalpha at 10 uM by HTRF assay relative to control; method in brief: as §1
[4] = biological target: T1, Tyrosine-protein kinase ZAP-70 (Homo sapiens) (UniProt P43403); assay: Inhibition of ZAP70 at 10 uM by HTRF assay relative to control; method in brief: as §1
T1 sequence (whole entry): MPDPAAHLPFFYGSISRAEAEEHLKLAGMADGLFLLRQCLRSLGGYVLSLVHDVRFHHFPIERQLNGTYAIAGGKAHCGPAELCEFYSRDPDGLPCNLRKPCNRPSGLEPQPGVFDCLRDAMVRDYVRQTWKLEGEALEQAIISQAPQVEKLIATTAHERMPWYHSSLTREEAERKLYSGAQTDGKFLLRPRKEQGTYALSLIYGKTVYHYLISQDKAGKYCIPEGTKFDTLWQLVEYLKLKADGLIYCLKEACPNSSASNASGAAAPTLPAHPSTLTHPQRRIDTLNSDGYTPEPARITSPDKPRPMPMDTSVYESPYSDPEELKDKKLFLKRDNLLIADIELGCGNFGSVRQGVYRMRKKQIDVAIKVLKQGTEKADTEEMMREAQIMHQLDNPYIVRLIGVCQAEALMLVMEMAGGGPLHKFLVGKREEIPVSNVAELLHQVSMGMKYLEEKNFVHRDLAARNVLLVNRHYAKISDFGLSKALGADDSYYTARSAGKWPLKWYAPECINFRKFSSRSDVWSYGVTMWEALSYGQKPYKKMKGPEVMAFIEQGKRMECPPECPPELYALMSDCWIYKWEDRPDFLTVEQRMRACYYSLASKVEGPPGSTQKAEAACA

[5] = biological target: Proto-oncogene tyrosine-protein kinase Src (Homo sapiens) (UniProt P12931); assay: Inhibition of Src at 10 uM by HTRF assay relative to control; method in brief: as §1
[6] = biological target: Tyrosine-protein kinase Lyn (Homo sapiens) (UniProt P07948); assay: Inhibition of Lyn at 10 uM by HTRF assay relative to control; method in brief: as §1
[7] = biological target: T2, Tyrosine-protein kinase JAK3 (Homo sapiens) (UniProt P52333); assay: Inhibition of JAK3 at 10 uM by HTRF assay relative to control; method in brief: as §1
T2 sequence (whole entry): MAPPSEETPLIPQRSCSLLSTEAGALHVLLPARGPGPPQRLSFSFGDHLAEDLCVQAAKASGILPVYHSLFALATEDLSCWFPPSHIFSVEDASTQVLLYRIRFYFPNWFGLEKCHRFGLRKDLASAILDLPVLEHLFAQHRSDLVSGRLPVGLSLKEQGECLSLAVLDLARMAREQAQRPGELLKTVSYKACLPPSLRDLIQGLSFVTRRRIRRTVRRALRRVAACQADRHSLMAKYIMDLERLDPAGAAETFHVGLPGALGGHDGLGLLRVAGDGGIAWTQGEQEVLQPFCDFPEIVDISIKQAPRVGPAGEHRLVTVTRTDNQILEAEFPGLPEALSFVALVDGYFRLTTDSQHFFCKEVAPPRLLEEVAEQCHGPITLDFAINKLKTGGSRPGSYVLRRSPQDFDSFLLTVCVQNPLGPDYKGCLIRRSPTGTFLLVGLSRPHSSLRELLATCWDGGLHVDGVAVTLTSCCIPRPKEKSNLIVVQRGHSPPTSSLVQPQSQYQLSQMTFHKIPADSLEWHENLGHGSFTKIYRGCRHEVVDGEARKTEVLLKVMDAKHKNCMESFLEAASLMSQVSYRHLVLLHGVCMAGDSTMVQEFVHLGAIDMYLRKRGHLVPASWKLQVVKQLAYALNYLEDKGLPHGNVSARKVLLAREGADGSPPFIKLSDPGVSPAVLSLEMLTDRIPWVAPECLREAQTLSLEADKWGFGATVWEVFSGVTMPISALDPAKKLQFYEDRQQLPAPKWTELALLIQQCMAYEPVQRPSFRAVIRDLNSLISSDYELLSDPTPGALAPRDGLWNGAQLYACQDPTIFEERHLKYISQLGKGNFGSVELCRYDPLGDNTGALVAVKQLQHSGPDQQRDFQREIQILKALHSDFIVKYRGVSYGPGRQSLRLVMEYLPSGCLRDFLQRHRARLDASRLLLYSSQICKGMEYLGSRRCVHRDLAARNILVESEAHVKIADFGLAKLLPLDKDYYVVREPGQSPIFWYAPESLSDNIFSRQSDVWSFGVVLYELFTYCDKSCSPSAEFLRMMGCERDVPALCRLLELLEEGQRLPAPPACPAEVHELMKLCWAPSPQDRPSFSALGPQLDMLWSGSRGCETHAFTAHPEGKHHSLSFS

[8] = biological target: Tyrosine-protein kinase Fes/Fps (Homo sapiens) (UniProt P07332); assay: Inhibition of FES at 10 uM by HTRF assay relative to control; method in brief: as §1
[9] = biological target: High affinity nerve growth factor receptor (Homo sapiens) (UniProt P04629); assay: Inhibition of TrkA at 10 uM by HTRF assay relative to control; method in brief: as §1
High affinity nerve growth factor receptor (Homo sapiens), sequence (P04629 33-796 limits assumed): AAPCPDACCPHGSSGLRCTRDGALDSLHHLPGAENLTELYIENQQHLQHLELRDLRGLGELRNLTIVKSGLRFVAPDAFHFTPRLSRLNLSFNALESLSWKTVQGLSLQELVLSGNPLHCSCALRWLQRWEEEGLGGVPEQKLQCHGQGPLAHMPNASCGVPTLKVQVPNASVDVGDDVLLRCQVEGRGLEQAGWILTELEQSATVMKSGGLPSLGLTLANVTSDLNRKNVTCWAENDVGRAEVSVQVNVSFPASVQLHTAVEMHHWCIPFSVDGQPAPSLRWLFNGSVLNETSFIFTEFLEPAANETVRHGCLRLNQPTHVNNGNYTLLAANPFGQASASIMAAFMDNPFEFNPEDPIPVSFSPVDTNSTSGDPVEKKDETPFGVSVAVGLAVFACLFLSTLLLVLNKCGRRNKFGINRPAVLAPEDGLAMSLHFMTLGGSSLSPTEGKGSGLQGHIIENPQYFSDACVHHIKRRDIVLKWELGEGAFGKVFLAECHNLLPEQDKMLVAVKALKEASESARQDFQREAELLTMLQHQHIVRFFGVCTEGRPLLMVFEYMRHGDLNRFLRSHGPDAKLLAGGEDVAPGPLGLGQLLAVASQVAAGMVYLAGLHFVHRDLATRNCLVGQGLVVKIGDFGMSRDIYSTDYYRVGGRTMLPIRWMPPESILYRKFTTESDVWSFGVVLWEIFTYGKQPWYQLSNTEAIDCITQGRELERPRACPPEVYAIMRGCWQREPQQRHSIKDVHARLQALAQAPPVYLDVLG

Tyrosine-protein kinase Fes/Fps (Homo sapiens), sequence (P07332 whole entry): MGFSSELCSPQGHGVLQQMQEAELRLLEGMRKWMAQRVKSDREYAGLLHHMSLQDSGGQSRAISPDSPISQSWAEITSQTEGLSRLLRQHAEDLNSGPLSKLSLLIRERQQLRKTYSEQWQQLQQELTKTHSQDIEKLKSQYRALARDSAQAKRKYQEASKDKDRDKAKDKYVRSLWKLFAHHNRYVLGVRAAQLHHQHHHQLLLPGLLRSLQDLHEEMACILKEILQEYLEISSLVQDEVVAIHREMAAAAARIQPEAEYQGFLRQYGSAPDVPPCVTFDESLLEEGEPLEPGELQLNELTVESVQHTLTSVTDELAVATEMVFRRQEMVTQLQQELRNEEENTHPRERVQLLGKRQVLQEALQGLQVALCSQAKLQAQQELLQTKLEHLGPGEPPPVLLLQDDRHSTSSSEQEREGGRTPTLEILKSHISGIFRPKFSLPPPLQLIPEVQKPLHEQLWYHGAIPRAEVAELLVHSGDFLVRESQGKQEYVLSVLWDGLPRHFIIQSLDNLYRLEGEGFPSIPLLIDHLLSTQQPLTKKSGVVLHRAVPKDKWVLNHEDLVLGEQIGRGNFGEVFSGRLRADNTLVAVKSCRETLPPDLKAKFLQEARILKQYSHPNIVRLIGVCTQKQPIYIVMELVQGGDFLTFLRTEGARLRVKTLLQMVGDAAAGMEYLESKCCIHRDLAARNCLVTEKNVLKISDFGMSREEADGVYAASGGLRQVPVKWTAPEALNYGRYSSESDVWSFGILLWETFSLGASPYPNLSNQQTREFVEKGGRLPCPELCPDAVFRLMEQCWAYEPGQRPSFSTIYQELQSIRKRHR
Insulin-like growth factor 1 receptor (Homo sapiens), sequence (P08069 31-736 limits assumed): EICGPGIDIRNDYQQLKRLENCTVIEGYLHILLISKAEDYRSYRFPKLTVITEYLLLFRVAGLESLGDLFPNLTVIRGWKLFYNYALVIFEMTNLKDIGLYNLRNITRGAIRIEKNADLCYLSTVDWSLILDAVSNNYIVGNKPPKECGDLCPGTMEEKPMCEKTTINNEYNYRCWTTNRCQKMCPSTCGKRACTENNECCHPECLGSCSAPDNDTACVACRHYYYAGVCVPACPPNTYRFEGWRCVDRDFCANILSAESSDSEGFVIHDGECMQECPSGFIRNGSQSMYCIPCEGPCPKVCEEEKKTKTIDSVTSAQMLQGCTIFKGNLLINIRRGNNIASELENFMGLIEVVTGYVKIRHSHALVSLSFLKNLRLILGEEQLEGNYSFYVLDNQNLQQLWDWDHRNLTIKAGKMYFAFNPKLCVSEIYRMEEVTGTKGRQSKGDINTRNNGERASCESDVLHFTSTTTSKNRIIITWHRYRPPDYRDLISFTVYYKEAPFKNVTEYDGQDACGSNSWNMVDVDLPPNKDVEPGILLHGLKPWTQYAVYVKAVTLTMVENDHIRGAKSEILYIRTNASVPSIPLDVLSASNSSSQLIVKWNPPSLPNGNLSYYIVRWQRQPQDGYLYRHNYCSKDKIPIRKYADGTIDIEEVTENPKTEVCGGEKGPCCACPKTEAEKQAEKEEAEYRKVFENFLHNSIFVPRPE
Insulin-like growth factor 1 receptor (Homo sapiens), sequence (P08069 741-1367 limits assumed): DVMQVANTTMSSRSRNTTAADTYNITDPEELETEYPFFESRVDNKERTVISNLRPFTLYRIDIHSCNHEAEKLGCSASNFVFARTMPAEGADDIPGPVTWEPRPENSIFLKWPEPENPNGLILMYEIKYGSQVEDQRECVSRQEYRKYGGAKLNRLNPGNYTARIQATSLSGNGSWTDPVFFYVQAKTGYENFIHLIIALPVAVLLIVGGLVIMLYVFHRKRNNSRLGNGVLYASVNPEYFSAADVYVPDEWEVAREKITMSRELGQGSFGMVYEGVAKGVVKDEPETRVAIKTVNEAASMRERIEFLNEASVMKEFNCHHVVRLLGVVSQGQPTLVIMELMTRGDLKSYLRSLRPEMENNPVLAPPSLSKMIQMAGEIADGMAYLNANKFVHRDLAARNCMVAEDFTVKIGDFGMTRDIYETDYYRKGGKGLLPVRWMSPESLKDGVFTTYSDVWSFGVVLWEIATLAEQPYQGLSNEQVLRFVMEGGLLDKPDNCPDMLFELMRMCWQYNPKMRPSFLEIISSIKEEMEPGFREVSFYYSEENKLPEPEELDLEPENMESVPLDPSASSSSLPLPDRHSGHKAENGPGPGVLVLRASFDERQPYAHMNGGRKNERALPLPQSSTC
Tyrosine-protein kinase Lyn (Homo sapiens), sequence (P07948 2-512 limits assumed): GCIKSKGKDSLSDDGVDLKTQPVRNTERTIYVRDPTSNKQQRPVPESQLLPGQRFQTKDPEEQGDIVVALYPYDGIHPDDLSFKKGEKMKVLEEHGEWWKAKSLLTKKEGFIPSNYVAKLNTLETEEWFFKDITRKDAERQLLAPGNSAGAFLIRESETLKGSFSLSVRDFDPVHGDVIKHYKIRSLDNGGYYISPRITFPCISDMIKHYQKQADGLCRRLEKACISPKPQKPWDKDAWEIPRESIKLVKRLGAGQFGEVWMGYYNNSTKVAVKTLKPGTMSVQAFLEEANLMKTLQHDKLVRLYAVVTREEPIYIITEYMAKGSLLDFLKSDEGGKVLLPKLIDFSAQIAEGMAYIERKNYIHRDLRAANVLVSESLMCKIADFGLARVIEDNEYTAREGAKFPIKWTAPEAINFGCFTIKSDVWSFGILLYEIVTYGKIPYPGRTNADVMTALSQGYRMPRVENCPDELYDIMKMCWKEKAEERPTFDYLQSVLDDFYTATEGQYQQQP
Mitogen-activated protein kinase 9 (Homo sapiens), sequence (P45984 whole entry, looked up): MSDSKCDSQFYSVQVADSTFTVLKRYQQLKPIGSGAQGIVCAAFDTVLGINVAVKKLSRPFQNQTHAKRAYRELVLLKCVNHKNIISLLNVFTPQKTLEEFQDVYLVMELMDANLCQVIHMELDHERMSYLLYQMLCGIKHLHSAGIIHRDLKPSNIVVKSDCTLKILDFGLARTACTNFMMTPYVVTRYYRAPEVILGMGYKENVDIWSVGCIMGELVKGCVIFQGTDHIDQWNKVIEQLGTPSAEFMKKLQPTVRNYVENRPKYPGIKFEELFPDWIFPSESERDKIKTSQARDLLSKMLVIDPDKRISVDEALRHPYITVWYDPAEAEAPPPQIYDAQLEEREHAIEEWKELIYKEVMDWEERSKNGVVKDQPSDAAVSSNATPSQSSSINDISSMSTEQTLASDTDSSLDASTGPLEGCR
Proto-oncogene tyrosine-protein kinase Src (Homo sapiens), sequence (P12931 2-536 limits assumed): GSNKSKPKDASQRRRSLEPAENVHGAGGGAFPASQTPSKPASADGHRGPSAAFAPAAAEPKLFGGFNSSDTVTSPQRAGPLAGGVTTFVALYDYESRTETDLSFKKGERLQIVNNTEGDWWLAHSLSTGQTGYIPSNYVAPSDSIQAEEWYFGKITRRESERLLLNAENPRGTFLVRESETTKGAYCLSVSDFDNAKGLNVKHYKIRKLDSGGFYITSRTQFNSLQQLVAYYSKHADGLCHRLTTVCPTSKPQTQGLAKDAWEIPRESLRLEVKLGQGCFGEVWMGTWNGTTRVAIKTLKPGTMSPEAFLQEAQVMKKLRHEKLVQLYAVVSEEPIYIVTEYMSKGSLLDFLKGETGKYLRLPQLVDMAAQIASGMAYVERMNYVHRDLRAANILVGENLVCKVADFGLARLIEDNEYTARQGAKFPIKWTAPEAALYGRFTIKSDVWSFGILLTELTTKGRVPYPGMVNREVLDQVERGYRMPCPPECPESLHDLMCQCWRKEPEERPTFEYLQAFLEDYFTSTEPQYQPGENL

Row | SMILES | inhibition [1] | inhibition [2] | inhibition [3] | inhibition [4] | inhibition [5] | inhibition [6] | inhibition [7] | inhibition [8] | inhibition [9]
1 | COC[C@@H]1CCCN1C(=O)[C@@H]1CCCN1c1nccc(Nc2ccccc2)n1 | 0% | 4% | 15% | 6% | 0% | 0% | 1% | 8% | 8%
2 | COc1ccc(NC(=O)Cc2ccc(Nc3cc(N(C)c4cccc(C)c4)ncn3)cc2)cn1 | 6% | 2% | 2% | 2% | 1% | 18% | 4% | 0% | 10%
3 | CN(CCCn1ccnc1)C(=O)[C@@H]1CCCN1c1nccc(Nc2ccccc2)n1 | 0% | 6% | 15% | 3% | 8% | 0% | 0% | 1% | 11%
4 | Cc1cccc(Oc2ccnc(N3CCC[C@H]3C(=O)NCc3cccnc3)n2)c1 | 0% | 4% | 0% | 6% | 0% | 6% | 0% | 5% | 4%
5 | Cc1cccc(Nc2cc(Nc3cccc(C(=O)N(CC(C)O)CC(C)O)c3)ncn2)c1 (stereo not given) | 0% | 8% | 6% | 6% | 26% | 49% | 7% | 20% | 11%
6 | O=C(NCc1cccnc1)c1cccc(-c2ccc(Nc3ccc4ncsc4c3)nn2)c1 | 32% | 51% | 54% | 11% | 11% | 48% | 41% | 18% | 0%
7 | Cc1cccc(N(C)c2cc(Nc3cccc(C(=O)NCc4ccc(N(C)C)cc4)c3)ncn2)c1 | 0% | 4% | 0% | 4% | 4% | 9% | 11% | 4% | 8%
8 | COc1cccc(Nc2cc(Nc3cccc(C(=O)NCCCn4ccnc4)c3)nc(N)n2)c1 | 8% | 32% | 8% | 6% | 10% | 2% | 11% | 18% | 7%
9 | Cc1cc(C(=O)N2CCN(c3ncnc4c3CN(Cc3ccccc3)CC4)CC2)c(C)n1C | 0% | 3% | 0% | 0% | 0% | 2% | 0% | 0% | 0%
10 | CC(=O)CCCCC(=O)N1CCN(c2nccc(Oc3cccc(C)c3)n2)CC1 | 0% | 11% | 9% | 0% | 5% | 3% | 0% | 16% | 0%
11 | O=C(c1nc(SCc2ccc(Cl)cc2)n2ccccc12)N1CCN(c2ncnc3c2CN(Cc2ccccc2)CC3)CC1 | 0% | 1% | 1% | 3% | 0% | 1% | 3% | 0% | 5%
12 | Cc1cccc(N(C)c2cc(Nc3ccc(CC(=O)Nc4ccc5ncsc5c4)cc3)ncn2)c1 | 0% | 5% | 0% | 5% | 6% | 16% | 12% | 24% | 23%

Continued, values first:

Row | inhibition [1] | inhibition [2] | inhibition [3] | inhibition [4] | inhibition [5] | inhibition [6] | inhibition [7] | inhibition [8] | inhibition [9] | SMILES
13 | 0% | 2% | 4% | 0% | 3% | 3% | 9% | 7% | 7% | COc1ccc(-c2noc(CN3CCN(c4cc(Nc5cccc(O)c5)ncn4)CC3)n2)cc1
14 | 0% | 3% | 7% | 4% | 4% | 3% | 10% | 3% | 5% | Cc1ccc(CN2CCN(c3nccc(C(C#N)c4ccccn4)n3)CC2)cc1 (stereo not given)
15 | 0% | 7% | 0% | 9% | 17% | 29% | 15% | 18% | 12% | CC(=O)N1CCN(C(=O)c2cccc(Nc3cc(N(C)c4cccc(C)c4)ncn3)c2)CC1
16 | 5% | 2% | 2% | 0% | 4% | 13% | 0% | 8% | 9% | COC[C@@H]1CCCN1C(=O)[C@@H]1CCCN1c1cc(Nc2cccc(OC)c2)nc(N)n1
17 | 0% | 44% | 49% | 0% | 13% | 12% | 5% | 18% | 9% | O=C(COc1ccccc1)N1CCN(c2nccc(Nc3ccc4ncsc4c3)n2)CC1
18 | 0% | 3% | 1% | 4% | 0% | 6% | 0% | 2% | 4% | Cc1cccc(Nc2nccc3c2CN(C(=O)c2cc(C)n(C)c2C)CC3)c1
19 | 0% | 1% | 11% | 8% | 10% | 7% | 0% | 3% | 7% | CN(C)CC(C)(C)CNC(=O)C1CCN(c2cc(N3CCOCC3)nc(N)n2)CC1
20 | 2% | 39% | 8% | 3% | 71% | 27% | 11% | 45% | 27% | O=C(NCCc1ccc(O)cc1)c1cccc(Nc2nccc(Nc3ccc4ncsc4c3)n2)c1
21 | 0% | 2% | 9% | 2% | 2% | 6% | 0% | 4% | 7% | COc1cccc(Nc2cc(N3CCC[C@H]3C(=O)NCCc3ccc(O)cc3)nc(N)n2)c1
22 | 0% | 21% | 0% | 6% | 26% | 19% | 0% | 22% | 13% | Cc1cccc(N(C)c2cc(Nc3cccc(C(=O)NCc4ccncc4)c3)ncn2)c1
23 | 0% | 0% | 0% | 0% | 3% | 0% | 8% | 5% | 8% | COC[C@@H]1CCCN1C(=O)C1CCCN1c1cc(Nc2cccc(Br)c2)ncn1 (stereo not given in full)
24 | 6% | 0% | 14% | 2% | 0% | 2% | 0% | 0% | 8% | Cc1cccc(N(C)c2cc(N3CCN(CC(=O)Nc4nc(-c5ccccc5)cs4)CC3)ncn2)c1
25 | 0% | 4% | 8% | 6% | 8% | 9% | 6% | 10% | 7% | Cc1cccc(Nc2nccc(Nc3cccc(C(=O)NCc4ccc(N(C)C)cc4)c3)n2)c1
